# Screens (PubChem BioAssay)
# Rows were chosen to be rich in hits. Some 1.6% of all compounds tested hit in one or more screens of this group.
# A1 inh – caspase 3/7 activation in MEF A1-2A-BIM cells, primary screen, A1 inhibitor project, cell-based, luminescence, HTS | hit rate 0.066% among 330,000 | Caspase-Glo 3/7 luminescence, 3 h; percent of clofoctol response, vehicle zero | AID 2462, 2010 | caspase activation, % (concentration not given with the values);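 active = over half of replicate activation scores above 10%, or exactly half above 10 with the replicate mean above 10; inconclusive = replicate mean below 10 yet half the replicates above 10; inactive = over half of replicates below 10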
# SR-BI DiI-HDL act – activators of SR-BI mediated DiI-HDL uptake, primary screen, ldlA[mSR-BI] CHO cells, DiI fluorescence; 3 h; 100 = double the neutral-control signal; activation, % at 12.5 µM; hit rate 0.096% among 320,000; AID 504775, 2011;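 active = mean replicate activation of at least 60% and every replicate at or above 60%; inconclusive = mean or all-replicate condition met, but not both; inactive = mean below 60% and not all replicates reaching 60%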
#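 system = CHO ldlA[mSR-BI] cells, LDL receptor-null, SR-BI overexpressing | medium = Ham's F12 with 0.5% BSA, HEPES 25 mM, pH 7.4 | probe or stimulus = DiI-HDL 10 µg/mL | compound dosing = single-point compound dose | incubation = compound exposure 3 h, 37 °C | technique = DiI fluorescence, bottom read | read-out = cell-associated DiI fluorescence as measure of HDL uptake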
# SR-BI DiI inh – inhibitors of SR-BI mediated HDL lipid uptake, primary screen, ldlA[mSR-BI] cells, fluorescence, single point; Scavenger receptor class B member 1 (Mus musculus), Q61009; inhibition, % at 12.5 µM; ldlA[mSR-BI] CHO cells, DiI-HDL uptake fluorescence, 3 h; hit rate 0.96% among 320,000;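 active = mean replicate inhibition of at least 70% and a set share of replicates each scoring 70 or more; inconclusive = meets just one of the two criteria; inactive = fails both criteria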
# Target sequence (Q61009 whole entry, looked up): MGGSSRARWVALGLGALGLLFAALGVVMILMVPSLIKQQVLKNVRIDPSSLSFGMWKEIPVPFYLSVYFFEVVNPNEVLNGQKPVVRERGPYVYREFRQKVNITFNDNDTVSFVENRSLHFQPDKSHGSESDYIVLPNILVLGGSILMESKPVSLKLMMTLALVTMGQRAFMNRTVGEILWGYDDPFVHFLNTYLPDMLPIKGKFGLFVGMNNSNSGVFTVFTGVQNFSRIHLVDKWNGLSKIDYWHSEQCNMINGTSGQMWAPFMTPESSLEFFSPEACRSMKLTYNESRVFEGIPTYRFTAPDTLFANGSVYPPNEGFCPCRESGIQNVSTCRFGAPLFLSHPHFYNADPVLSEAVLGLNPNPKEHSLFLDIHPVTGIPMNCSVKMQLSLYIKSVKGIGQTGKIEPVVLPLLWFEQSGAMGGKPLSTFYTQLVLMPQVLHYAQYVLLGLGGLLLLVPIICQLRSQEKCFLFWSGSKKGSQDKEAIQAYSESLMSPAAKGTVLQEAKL
# TAG inh – inhibitors of triacylglycerol accumulation, primary screen, cell-based, uHTS, fluorescence, H9c2; H9c2 cells, Nile Red lipid (TAG) fluorescence; cells loaded with 200 µM oleic acid; inhibition, % at 12.5 µM; hit rate 0.66% among 230,000; AID 651582, 2012;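 active = pattern-corrected inhibition of lipid staining of at least 50% with the nuclear-stain viability signal not falling by more than 50%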
# Vif imaging – HIV Vif self-association inhibitors, primary screen, imaging, HEK293T, single point; HEK293T cells, Vif self-association by quenched fluorescence, 24 h; AID 602346, 2012; hit rate 0.35% among 340,000; inhibition, % at 7.49 µM; in the data active = inhibition above about 50%, passing the limit was not always enough; inconclusive = no clear call, values can overlap the other calls; inactive = below about 31%
# A number is an active result; . = inactive; ? = inconclusive; / = not tested or not shown.
SMILES,A1 inh,SR-BI DiI-HDL act,SR-BI DiI inh,TAG inh,Vif imaging
COc1ccc(C(=O)Nc2sc(C)c(-c3ccccc3)c2C#N)cc1OC,.,.,85.0,.,.
O=C(CC1SC(=Nc2ccccc2)N(CCO)C1=O)Nc1ccccc1 (configuration not stated),.,.,.,.,.
C=CC[n+]1ccc(/C=C2\C=Cc3cc(C)ccc3N2CC)c2ccccc21,/,.,92,.,.
COc1ccc(CCNC(=O)CCN2C(=O)COc3ccccc32)cc1OC,.,.,.,/,126
CC(C)C(NC(=O)c1ccc(C(C)(C)C)cc1)C(=O)Nc1ccc(N2CCOCC2)cc1 (configuration not stated),.,.,.,.,.
Cc1cc(C)c(NC(=O)CNC(=O)c2ccccc2OCc2c(C)noc2C)c(C)c1,.,.,.,.,.
O=C(N/N=C/c1ccc(-c2cccc([N+](=O)[O-])c2)o1)c1ccc([N+](=O)[O-])cc1,.,.,81.7,.,.
CCOc1ccc(S(=O)(=O)N(C)c2ccc(OCC(=O)Nc3nc(-c4cc(OC)ccc4OC)cs3)cc2)cc1,.,.,82.0,/,.
O=C(Nc1nnc(SCc2ccccn2)s1)C1CC(=O)N(c2ccc(F)cc2)C1 (configuration not stated),.,.,.,.,.
CC(=O)Oc1cc(C(=O)OCC(=O)NC23CC4CC(CC(C4)C2)C3)cc(OC(C)=O)c1OC(C)=O,/,.,.,.,67.2
CC(C)(C)NC(=O)C(c1c[nH]c2ccccc12)N(C(=O)Cn1nnc(-c2ccc(Cl)cc2)n1)c1ccccc1F (configuration not stated),.,.,.,.,.
CCOc1cc(/C=N/NC(=O)c2c(-c3ccccc3)noc2C)ccc1O,.,.,.,/,.
CCc1nnc(NC(=O)CSc2nnc3nc(C)cc(C)n23)s1,.,.,.,/,.
CCn1cc(C(=O)OCC(=O)OC2CC(C)CCC2C(C)C)c(=O)c2ccc(C)nc21 (configuration not stated),.,.,81,.,.
CNc1nc(-c2ccccc2)nnc1C(F)(F)F,.,.,.,/,.
CCOc1ccc(-c2c(C(=O)N/N=C/c3ccoc3)nnn2-c2nonc2N)cc1,.,.,.,/,.
CCOc1cc(NC(=S)NC)c(OCC)cc1NC(=O)c1ccc(OC)cc1,.,.,82,.,.
COc1ccc(-c2cc(C(F)(F)F)nc(SCC(=O)NCc3ccco3)n2)cc1OC,.,.,80.9,.,.
COCCNc1ncnc2c1ncn2[C@H]1CN(Cc2ccco2)C[C@@H](CO)O1,/,/,/,.,.
COc1ccc(-c2nc3ccccn3c2NCc2ccc3c(c2)OCO3)cc1,.,.,.,.,.
Cc1cc2nc(-c3ccncc3)cc(C(F)(F)F)n2n1,.,.,.,.,.
CC/C(=N/NC(=O)c1ccc2c(c1)OCO2)c1ccccc1O,.,.,100,.,?
COC(=O)N/N=C/c1cc(Br)ccc1O,.,.,.,.,.
Cc1cccc(-c2cc(C(=O)Nc3c(C)n(C)n(-c4ccccc4)c3=O)c3ccccc3n2)c1,.,.,.,.,.
C#CCSc1nnc(-c2sc(-c3ccccc3)nc2C)n1C,/,.,74,.,.
SMILES,A1 inh,SR-BI DiI-HDL act,SR-BI DiI inh,TAG inh,Vif imaging
CC1=C(CC/C(C)=N/NC(N)=S)C(C)(C)CCC1,.,.,76,/,.
O=C(CSc1ncccn1)Nc1ccc2c(c1)CCC2,.,/,/,.,.
CCCc1nc2ccc(NC(=O)NCCC(=O)OCC)cc2c(=O)n1Cc1ccc(Cl)cc1,.,.,72,.,.
COC(=O)c1c(NC(=O)Cc2ccccc2)sc(C)c1C,.,.,.,/,.
Cc1cc(NC(=O)c2cccnc2Cl)ccc1NC(=O)c1cc2ccccc2o1,.,.,77,/,.
O=c1ccn([C@@H]2O[C@H](CNCc3ccc(-n4cccn4)cc3)[C@@H](O)[C@H]2O)c(=O)[nH]1,/,.,.,.,96
COc1ccc(-c2cc(C(F)(F)F)n3ncc(C(=O)N4CCCCC4c4cccnc4)c3n2)cc1 (configuration not stated),.,.,.,.,.
CN(CC(=O)Nc1ccc(F)cc1)C(=O)CSc1nncs1,.,.,.,.,.
O=C(Nc1ccc(OC(F)(F)C(F)F)c(NC(=O)c2ccc(F)cc2)c1)c1ccc(F)cc1,.,.,.,.,.
Cc1ccc(-c2csc3ncn(C(C)C(=O)O)c(=O)c23)cc1 (configuration not stated),.,.,.,.,.
CCC1COC(c2cccn2Cc2ccc(Cl)cc2)=N1 (configuration not stated),.,.,.,/,.
O=C1C(Cl)=C(Nc2ccccc2)C(=O)c2ccccc21,.,.,.,/,.
O=[N+]([O-])c1ccc(NC(=S)N2CCN(c3ccccc3)CC2)cc1,.,75.2,.,/,.
Cc1ccc(-n2ncc(Br)c(Br)c2=O)cc1,/,.,.,66,.
CCN(CCO)Cc1csc2ccc(Cl)cc12,.,70,.,/,.
O=[N+]([O-])c1ccc(Oc2ccc(S(=O)(=O)N3CCOCC3)cc2)cc1,.,/,/,/,.
CCOP1(=O)OCC2OC(n3cnc4c(N)ncnc43)C(O)C2O1 (configuration not stated),.,.,.,.,.
S=C1NC(c2ccccc2)=CC(c2ccccc2)N1 (configuration not stated),.,.,82.2,/,.
O=C(c1ccc(Cl)cc1)N1N=CCC1(O)c1ccc(Cl)cc1 (configuration not stated),.,.,88,/,.
O=C(NN=Cc1c(O)ccc2ccccc12)c1ccc2c(c1)OCO2,.,.,124,.,.
CC1=NN(c2nc(-c3ccc(C)cc3)cs2)C(=O)C1N=Nc1cccc(O)c1 (configuration not stated),.,.,.,.,.
O=C(Cc1ccc(NC(=O)C2CCN(C(=O)C3CCC3)CC2)cc1)Nc1ccc(C(=O)N2CCOCC2)cc1,/,.,.,.,.
Cn1c(N)c(C(=O)COC(=O)c2cc(S(=O)(=O)NCc3ccccc3)ccc2O)c(=O)n(C)c1=O,/,.,.,.,.
Nc1nc(N)c2c(ccc3c2ccn3Cc2cccc([N+](=O)[O-])c2)n1,/,/,/,/,.
COc1ccc(-n2c(C)cc(C(=O)CCl)c2C)cc1,.,.,.,64,.
